Values after ≈ are worked out from the molar mass of the structure shown.
Columns and labels:
[1] = test system: Bacillus amyloliquefaciens; assay: Antibacterial activity against Bacillus amyloliquefaciens at 25 ug/ml after overnight incubation by plate colony counting method relative to control; format: functional
Procedure, shortened: (§1)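 Plate colony counting on nutrient agar. Suspensions made from fresh colonies on NA slants grown 24 h, then serially diluted tenfold in sterile water. Duplicate aliquots of the 10^-5 and 10^-6 dilutions spread on NA plates containing test compound at 25 µg/mL; control plates NA only. Incubated overnight at 35 °C, colonies counted, inhibition given as percentage.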

Staphylococcus aureus = assay: Antibacterial activity against Staphylococcus aureus at 25 ug/ml after overnight incubation by plate colony counting method relative to control; format: functional; procedure, shortened: as §1
Bacillus subtilis = assay: Antibacterial activity against Bacillus subtilis at 25 ug/ml after overnight incubation by plate colony counting method relative to control; format: functional; procedure, shortened: as §1
Escherichia coli [2] = assay: Inhibition of Escherichia coli BL21.19 SecA at 10 ug/ml after 30 mins by malachite green dye-based assay relative to control
Procedure, shortened: (§2)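 SecA ATPase from E. coli BL21.19. Reaction contains Tris-HCl buffer (pH 7.6, with KCl, NH4Cl, DTT, Mg(OAc)2), […], […] and sample, diluted with distilled water; water as blank. Incubated 37 °C for 30 min. Malachite green/ammonium molybdate/Triton X-100 colour reagent added, then 34% citrate after 1 min. Absorbance read at 660 nm and inhibition calculated from it.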

Escherichia coli [3] = assay: Inhibition of Escherichia coli BL21.19 SecA at 20 ug/ml after 30 mins by malachite green dye-based assay relative to control; procedure, shortened: as §2
[4] = Inhibition of Escherichia coli BL21.19 SecA after 30 mins by malachite green dye-based assay; procedure, shortened: as §2

Structure (SMILES): N#Cc1c(-c2ccc(-c3ccccc3)cc2)nc(SCc2ccc(-c3nn4c(-c5ccccc5Cl)nnc4s3)cc2)[nH]c1=O
- inhibition at 25 µg/mL [1]: 81%
- inhibition at 25 µg/mL (Staphylococcus aureus): 83%
- inhibition at 25 µg/mL (Bacillus subtilis): 88%

Structure (SMILES): N#Cc1c(-c2ccc(Cl)cc2Cl)nc(SCc2ccc(-c3nn4c(-c5ccccc5)nnc4s3)cc2)[nH]c1=O
- inhibition at 25 µg/mL [1]: 82%
- inhibition at 25 µg/mL (Staphylococcus aureus): 88%
- inhibition at 25 µg/mL (Bacillus subtilis): 90%
- inhibition (Escherichia coli [2]): 51%
- inhibition (Escherichia coli [3]): 72%
- IC50 [4]: 9.7 µg/mL (≈ 16.5 µM)

Structure (SMILES): N#Cc1c(-c2ccccc2Cl)nc(SCc2ccc(-c3nn4c(-c5ccccc5)nnc4s3)cc2)[nH]c1=O
- inhibition at 25 µg/mL [1]: 66%
- inhibition at 25 µg/mL (Staphylococcus aureus): 46%
- inhibition at 25 µg/mL (Bacillus subtilis): 55%

Structure (SMILES): CCn1cc(C(=O)O)c(=O)c2cc(F)c(N3CCNCC3)cc21 [NORFLOXACIN]
- inhibition at 25 µg/mL [1]: 89%
- inhibition at 25 µg/mL (Staphylococcus aureus): 86%
- inhibition at 25 µg/mL (Bacillus subtilis): 85%

Structure (SMILES): N#Cc1c(-c2c(Cl)cccc2Cl)nc(SCc2ccc(-c3nn4c(-c5c(Cl)cccc5Cl)nnc4s3)cc2)[nH]c1=O
- inhibition at 25 µg/mL [1]: 86%
- inhibition at 25 µg/mL (Staphylococcus aureus): 82%
- inhibition at 25 µg/mL (Bacillus subtilis): 84%

Structure (SMILES): N#Cc1c(-c2ccc(-c3ccccc3)cc2)nc(SCc2ccc(CSc3nc(-c4ccc(-c5ccccc5)cc4)c(C#N)c(=O)[nH]3)cc2)[nH]c1=O
- inhibition at 25 µg/mL [1]: 85%
- inhibition at 25 µg/mL (Staphylococcus aureus): 87%
- inhibition at 25 µg/mL (Bacillus subtilis): 62%
- IC50 [4]: 20.8 µg/mL (≈ 29.2 µM)

Structure (SMILES): N#Cc1c(-c2ccc(-c3ccccc3)cc2)nc(SCc2ccc(-c3nn4c(-c5ccccc5)nnc4s3)cc2)[nH]c1=O
- inhibition at 25 µg/mL [1]: 58%
- inhibition at 25 µg/mL (Staphylococcus aureus): 68%
- inhibition at 25 µg/mL (Bacillus subtilis): 57%

Structure (SMILES): N#Cc1c(-c2ccc(-c3ccccc3)cc2)nc(SCc2ccc(-c3nn4c(-c5c(Cl)cccc5Cl)nnc4s3)cc2)[nH]c1=O
- inhibition at 25 µg/mL [1]: 82%
- inhibition at 25 µg/mL (Staphylococcus aureus): 84%
- inhibition at 25 µg/mL (Bacillus subtilis): 86%

Structure (SMILES): N#Cc1c(-c2ccc(Cl)cc2Cl)nc(SCc2ccc(-c3nn4c(-c5c(Cl)cccc5Cl)nnc4s3)cc2)[nH]c1=O
- inhibition at 25 µg/mL [1]: 78%
- inhibition at 25 µg/mL (Staphylococcus aureus): 81%
- inhibition at 25 µg/mL (Bacillus subtilis): 86%

Structure (SMILES): N#Cc1c(-c2c(Cl)cccc2Cl)nc(SCc2ccc(-c3nn4c(-c5ccccc5Cl)nnc4s3)cc2)[nH]c1=O
- inhibition at 25 µg/mL [1]: 78%
- inhibition at 25 µg/mL (Staphylococcus aureus): 56%
- inhibition at 25 µg/mL (Bacillus subtilis): 63%

Structure (SMILES): N#Cc1c(-c2ccc(Cl)cc2)nc(SCc2ccc(-c3nn4c(-c5ccccc5)nnc4s3)cc2)[nH]c1=O
- inhibition at 25 µg/mL [1]: 62%
- inhibition at 25 µg/mL (Staphylococcus aureus): 49%
- inhibition at 25 µg/mL (Bacillus subtilis): 51%

Structure (SMILES): N#Cc1c(-c2ccc(Cl)cc2Cl)nc(SCc2ccc(-c3nn4c(-c5ccccc5Cl)nnc4s3)cc2)[nH]c1=O
- inhibition at 25 µg/mL [1]: 80%
- inhibition at 25 µg/mL (Staphylococcus aureus): 85%
- inhibition at 25 µg/mL (Bacillus subtilis): 92%
- IC50 [4]: Nd(Insoluble)

Structure (SMILES): N#Cc1c(-c2c(Cl)cccc2Cl)nc(SCc2ccc(-c3nn4c(-c5ccccc5)nnc4s3)cc2)[nH]c1=O
- inhibition at 25 µg/mL [1]: 60%
- inhibition at 25 µg/mL (Staphylococcus aureus): 56%
- inhibition at 25 µg/mL (Bacillus subtilis): 49%

Structure (SMILES): N#Cc1c(-c2ccccc2)nc(SCc2ccc(-c3nn4c(-c5ccccc5)nnc4s3)cc2)[nH]c1=O
- inhibition at 25 µg/mL [1]: 57%
- inhibition at 25 µg/mL (Staphylococcus aureus): 44%
- inhibition at 25 µg/mL (Bacillus subtilis): 48%
